Source: ChEMBL document CHEMBL1275448, “Identification of a novel multidrug efflux pump of Mycobacterium tuberculosis” (2008)
In brackets after ≈: the same amount, converted by molar mass.

How the values were obtained:
Assay type in all cases: functional
[1] = tested on: Mycolicibacterium smegmatis; experiment: Antimicrobial activity against Mycobacterium smegmatis overexpressing rv0194 gene by microplate Alamar blue assay
Method in brief: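 M. smegmatis SMR5 carried either control plasmid pMS2 or rv0194 expression vector pML655. Cells were grown at 37°C in Middlebrook 7H9 with 0.2% glycerol and 0.05% Tween 80, then tested by microplate Alamar blue assay. MIC was the lowest antibiotic concentration reducing culture viability by ≥90%, read by fluorescence (ex 530/em 590 nm, room temperature).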

[2] = tested on: Mycolicibacterium smegmatis; experiment: Resistance factor, ratio of MIC for Mycobacterium smegmatis overexpressing rv0194 gene to MIC for wild-type Mycobacterium smegmatis SMR5
Method in brief: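 Resistance factor is the MABA MIC for M. smegmatis expressing rv0194 divided by the MIC for wild-type SMR5. MIC was the lowest concentration giving ≥90% viability reduction by fluorescence (ex 530/em 590 nm).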

[3] = tested on: Mycobacterium tuberculosis variant bovis BCG; experiment: Antimicrobial activity against Mycobacterium bovis BCG ML1075 carrying transposon IS1096::Km inserted at +899bp of gca gene by microplate Alamar blue assay
Method in brief: (§1)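 Whole-cell M. bovis BCG (Institut Pasteur) MABA; mutants carried IS1096::Km insertions. Growth was in Middlebrook 7H9 with 0.2% glycerol, 0.05% Tween 80 and 10% OADC. Final drug ranges: ampicillin 62.5–2,000 μg/ml, vancomycin 1.25–40 μg/ml, streptomycin 0.25–8 μg/ml, chloramphenicol 4–128 μg/ml, tetracycline 0.5–16 μg/ml. MIC was the lowest concentration cutting viability ≥90%, read by fluorescence (ex 530/em 590 nm, room temperature).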

[4] = tested on: Mycobacterium tuberculosis variant bovis BCG; experiment: Antimicrobial activity against Mycobacterium bovis BCG ML1010 carrying transposon IS1096::Km inserted at +43bp of ppe gene by microplate Alamar blue assay; method in brief: as §1
[5] = tested on: Mycobacterium tuberculosis variant bovis BCG; experiment: Antimicrobial activity against Mycobacterium bovis BCG ML1041 carrying transposon IS1096::Km inserted at +1707bp of ppe24 gene by microplate Alamar blue assay; method in brief: as §1
[6] = tested on: Mycobacterium tuberculosis variant bovis BCG; experiment: Antimicrobial activity against Mycobacterium bovis BCG ML1061 carrying transposon IS1096::Km inserted at +19bp of lppA gene by microplate Alamar blue assay; method in brief: as §1
[7] = tested on: Mycobacterium tuberculosis variant bovis BCG; experiment: Antimicrobial activity against Mycobacterium bovis BCG ML1058 carrying transposon IS1096::Km inserted at +320bp of lprR gene by microplate Alamar blue assay; method in brief: as §1
[8] = tested on: Mycobacterium tuberculosis variant bovis BCG; experiment: Antimicrobial activity against Mycobacterium bovis BCG ML1064 carrying transposon IS1096::Km inserted at +569bp of lppB gene by microplate Alamar blue assay; method in brief: as §1
[9] = tested on: Mycobacterium tuberculosis variant bovis BCG; experiment: Antimicrobial activity against Mycobacterium bovis BCG ML1036 carrying transposon IS1096::Km inserted at +277bp of agpS gene by microplate Alamar blue assay; method in brief: as §1
[10] = tested on: Mycobacterium tuberculosis variant bovis BCG; experiment: Antimicrobial activity against Mycobacterium bovis BCG ML1007 carrying transposon IS1096::Km inserted at +988bp of ppe53 gene by microplate Alamar blue assay; method in brief: as §1
[11] = tested on: Mycobacterium tuberculosis variant bovis BCG; experiment: Antimicrobial activity against Mycobacterium bovis BCG ML1040 carrying transposon IS1096::Km inserted at +1930bp of papA2 gene by microplate Alamar blue assay; method in brief: as §1
[12] = tested on: Mycobacterium tuberculosis variant bovis BCG; experiment: Antimicrobial activity against Mycobacterium bovis BCG ML1047 carrying transposon IS1096::Km inserted at +544bp of fadD23 gene by microplate Alamar blue assay; method in brief: as §1
[13] = tested on: Mycobacterium tuberculosis variant bovis BCG; experiment: Antimicrobial activity against Mycobacterium bovis BCG ML1069 carrying transposon IS1096::Km inserted at +205bp of gmhA gene by microplate Alamar blue assay; method in brief: as §1
[14] = tested on: Mycobacterium tuberculosis variant bovis BCG; experiment: Antimicrobial activity against Mycobacterium bovis BCG ML1013 carrying transposon IS1096::Km inserted at +923bp of cpsY gene by microplate Alamar blue assay; method in brief: as §1
[15] = tested on: Mycobacterium tuberculosis variant bovis BCG; experiment: Antimicrobial activity against Mycobacterium bovis BCG ML1009 carrying transposon IS1096::Km inserted at +368bp of cyp121 gene by microplate Alamar blue assay; method in brief: as §1
[16] = tested on: Mycobacterium tuberculosis variant bovis BCG; experiment: Antimicrobial activity against Mycobacterium bovis BCG ML1006 carrying transposon IS1096::Km inserted at +720bp of bcg3787 gene by microplate Alamar blue assay; method in brief: as §1
[17] = tested on: Mycobacterium tuberculosis variant bovis BCG; experiment: Antimicrobial activity against Mycobacterium bovis BCG ML1025 carrying transposon IS1096::Km inserted at +435bp of bcg3145 gene by microplate Alamar blue assay; method in brief: as §1
[18] = tested on: Mycobacterium tuberculosis variant bovis BCG; experiment: Antimicrobial activity against Mycobacterium bovis BCG ML1065 carrying transposon IS1096::Km inserted at +96bp of bcg0061 gene by microplate Alamar blue assay; method in brief: as §1
[19] = tested on: Mycobacterium tuberculosis variant bovis BCG; experiment: Antimicrobial activity against Mycobacterium bovis BCG ML1048 carrying transposon IS1096::Km inserted at +519bp of bcg1567c gene by microplate Alamar blue assay; method in brief: as §1
[20] = tested on: Mycobacterium tuberculosis variant bovis BCG; experiment: Antimicrobial activity against Mycobacterium bovis BCG ML1030 carrying transposon IS1096::Km inserted at +849bp of bcg1988c gene by microplate Alamar blue assay; method in brief: as §1
[21] = tested on: Mycobacterium tuberculosis variant bovis BCG; experiment: Antimicrobial activity against Mycobacterium bovis BCG ML1053 carrying transposon IS1096::Km inserted at +271bp of bcg2326c gene by microplate Alamar blue assay; method in brief: as §1
[22] = tested on: Mycobacterium tuberculosis variant bovis BCG; experiment: Antimicrobial activity against Mycobacterium bovis BCG ML1029 carrying transposon IS1096::Km inserted at +524bp of bcg2734c gene by microplate Alamar blue assay; method in brief: as §1
[23] = tested on: Mycobacterium tuberculosis variant bovis BCG; experiment: Antimicrobial activity against Mycobacterium bovis BCG ML1038 carrying transposon IS1096::Km inserted at +78bp of bcg2735 gene by microplate Alamar blue assay; method in brief: as §1
[24] = tested on: Mycobacterium tuberculosis variant bovis BCG; experiment: Antimicrobial activity against Mycobacterium bovis BCG ML1046 carrying transposon IS1096::Km inserted at +33bp of bcg2743 gene by microplate Alamar blue assay; method in brief: as §1
[25] = tested on: Mycobacterium tuberculosis variant bovis BCG; experiment: Antimicrobial activity against Mycobacterium bovis BCG ML1052 carrying transposon IS1096::Km inserted at +78bp of bcg2824 gene by microplate Alamar blue assay; method in brief: as §1
[26] = tested on: Mycobacterium tuberculosis variant bovis BCG; experiment: Antimicrobial activity against Mycobacterium bovis BCG ML1050 carrying transposon IS1096::Km inserted at +41bp of bcg2827 gene by microplate Alamar blue assay; method in brief: as §1
[27] = tested on: Mycobacterium tuberculosis variant bovis BCG; experiment: Antimicrobial activity against Mycobacterium bovis BCG ML1037 carrying transposon IS1096::Km inserted at +1765bp of bcg3693 gene by microplate Alamar blue assay; method in brief: as §1
[28] = tested on: Mycobacterium tuberculosis variant bovis BCG; experiment: Antimicrobial activity against Mycobacterium bovis BCG ML1012 carrying transposon IS1096::Km inserted at +1255bp of bcg3960c gene by microplate Alamar blue assay; method in brief: as §1
[29] = tested on: Mycobacterium tuberculosis variant bovis BCG; experiment: Antimicrobial activity against Mycobacterium bovis BCG ML1034 carrying transposon IS1096::Km inserted at -54bp of bcg0231 gene by microplate Alamar blue assay; method in brief: as §1
[30] = tested on: Mycobacterium tuberculosis variant bovis BCG; experiment: Antimicrobial activity against Mycobacterium bovis BCG ML1060 carrying transposon IS1096::Km inserted at -206bp of fadD25/mmpL12 gene by microplate Alamar blue assay; method in brief: as §1
[31] = tested on: Mycobacterium tuberculosis variant bovis BCG; experiment: Antimicrobial activity against Mycobacterium bovis BCG ML1062 carrying transposon IS1096::Km inserted at -18bp of pks11 gene by microplate Alamar blue assay; method in brief: as §1
[32] = tested on: Mycobacterium tuberculosis variant bovis BCG; experiment: Antimicrobial activity against Mycobacterium bovis BCG ML1044 carrying transposon IS1096::Km inserted at -178bp of ppe33b gene by microplate Alamar blue assay; method in brief: as §1
[33] = tested on: Mycobacterium tuberculosis variant bovis BCG; experiment: Antimicrobial activity against Mycobacterium bovis BCG ML1042 carrying transposon IS1096::Km inserted at -509bp of bcg2123c/pe22 gene by microplate Alamar blue assay; method in brief: as §1
[34] = tested on: Mycobacterium tuberculosis variant bovis BCG; experiment: Antimicrobial activity against Mycobacterium bovis BCG ML1051 carrying transposon IS1096::Km inserted at -420bp of bcg2965 gene by microplate Alamar blue assay; method in brief: as §1
[35] = tested on: Mycobacterium tuberculosis variant bovis BCG; experiment: Antimicrobial activity against Mycobacterium bovis BCG ML1034 by microplate Alamar blue assay; method in brief: as §1

CC1(C)S[C@@H]2[C@H](NC(=O)[C@H](N)c3ccccc3)C(=O)N2[C@H]1C(=O)O [AMPICILLIN]
MIC [1]: 250 µg/mL (≈ 715 µM)
Ratio [2]: 2
MIC [3]: 2000 µg/mL (≈ 5720 µM)
MIC [4]: 500 µg/mL (≈ 1430 µM)
MIC [5]: > 2000 µg/mL
MIC [6]: > 2000 µg/mL
MIC [7]: 2000 µg/mL (≈ 5720 µM)
MIC [8]: 2000 µg/mL (≈ 5720 µM)
MIC [9]: 250 µg/mL (≈ 715 µM)
MIC [10]: 2000 µg/mL (≈ 5720 µM)
MIC [11]: 2000 µg/mL (≈ 5720 µM)
MIC [12]: 2000 µg/mL (≈ 5720 µM)
MIC [13]: 2000 µg/mL (≈ 5720 µM)
MIC [14]: 2000 µg/mL (≈ 5720 µM)
MIC [15]: 2000 µg/mL (≈ 5720 µM)
MIC [16]: 2000 µg/mL (≈ 5720 µM)
MIC [17]: 250 µg/mL (≈ 715 µM)
MIC [18]: > 2000 µg/mL
MIC [19]: 250 µg/mL (≈ 715 µM)
MIC [20]: 2000 µg/mL (≈ 5720 µM)
MIC [21]: 2000 µg/mL (≈ 5720 µM)
MIC [22]: > 2000 µg/mL
MIC [23]: 2000 µg/mL (≈ 5720 µM)
MIC [24]: 500 µg/mL (≈ 1430 µM)
MIC [25]: > 500 µg/mL
MIC [26]: 2000 µg/mL (≈ 5720 µM)
MIC [27]: 250 µg/mL (≈ 715 µM)
MIC [28]: > 2000 µg/mL
MIC [29]: 2000 µg/mL (≈ 5720 µM)
MIC [30]: 250 µg/mL (≈ 715 µM)
MIC [31]: > 2000 µg/mL
MIC [32]: 250 µg/mL (≈ 715 µM)
MIC [33]: 500 µg/mL (≈ 1430 µM)
MIC [34]: > 500 µg/mL
MIC [35]: 2000 µg/mL (≈ 5720 µM)

O=C(N[C@H](CO)[C@H](O)c1ccc([N+](=O)[O-])cc1)C(Cl)Cl [CHLORAMPHENICOL]
MIC [1]: 32 µg/mL (≈ 99 µM)
Ratio [2]: 1
MIC [35]: 512 µg/mL (≈ 1580 µM)

CC[C@H]1OC(=O)[C@H](C)[C@@H](O[C@H]2C[C@@](C)(OC)[C@@H](O)[C@H](C)O2)[C@H](C)[C@@H](O[C@@H]2O[C@H](C)C[C@H](N(C)C)[C@H]2O)[C@](C)(O)C[C@@H](C)C(=O)[C@H](C)[C@@H](O)[C@]1(C)O [ERYTHROMYCIN]
MIC [1]: 10 µg/mL (≈ 13.6 µM)
Ratio [2]: 4

CO[C@@H]1[C@@H](OC(N)=O)[C@@H](O)[C@H](Oc2ccc3c(O)c(NC(=O)c4ccc(O)c(CC=C(C)C)c4)c(=O)oc3c2C)OC1(C)C [NOVOBIOCIN]
MIC [1]: 8 µg/mL (≈ 13.1 µM)
Ratio [2]: 2

CN[C@@H]1[C@H](O[C@H]2[C@H](O[C@H]3[C@H](O)[C@@H](O)[C@H](N=C(N)N)[C@@H](O)[C@@H]3N=C(N)N)O[C@@H](C)[C@]2(O)C=O)O[C@@H](CO)[C@H](O)[C@H]1O [STREPTOMYCIN]
MIC [35]: 16 µg/mL (≈ 27.5 µM)

CN(C)[C@@H]1C(O)=C(C(N)=O)C(=O)[C@@]2(O)C(O)=C3C(=O)c4c(O)cccc4[C@@](C)(O)[C@H]3C[C@@H]12 [TETRACYCLINE]
MIC [1]: 0.3 µg/mL (≈ 0.675 µM)
Ratio [2]: 1
MIC [35]: > 16 µg/mL

CN[C@H](CC(C)C)C(=O)N[C@H]1C(=O)N[C@@H](CC(N)=O)C(=O)N[C@H]2C(=O)N[C@H]3C(=O)N[C@H](C(=O)N[C@H](C(=O)O)c4cc(O)cc(O)c4-c4cc3ccc4O)[C@H](O)c3ccc(c(Cl)c3)Oc3cc2cc(c3O[C@@H]2O[C@H](CO)[C@@H](O)[C@H](O)[C@H]2O[C@H]2C[C@](C)(N)[C@H](O)[C@H](C)O2)Oc2ccc(cc2Cl)[C@H]1O [VANCOMYCIN]
MIC [1]: 2.5 µg/mL (≈ 1.73 µM)
Ratio [2]: 2
MIC [35]: 20 µg/mL (≈ 13.8 µM)
